Broadly, the IC50 is the point on the concentration scale where inhibition reaches its midpoint. One may read the inhibition as how much of the control response was suppressed.

The source of these data is ChEMBL document CHEMBL1255540, “Synthesis and biological evaluation of novel coumarin-based inhibitors of Cdc25 phosphatases” (Bioorg Med Chem Lett, 2010).

In assay [1] the target is T1, M-phase inducer phosphatase 3 (Homo sapiens, UniProt P30307).
T1 sequence (P30307 whole entry): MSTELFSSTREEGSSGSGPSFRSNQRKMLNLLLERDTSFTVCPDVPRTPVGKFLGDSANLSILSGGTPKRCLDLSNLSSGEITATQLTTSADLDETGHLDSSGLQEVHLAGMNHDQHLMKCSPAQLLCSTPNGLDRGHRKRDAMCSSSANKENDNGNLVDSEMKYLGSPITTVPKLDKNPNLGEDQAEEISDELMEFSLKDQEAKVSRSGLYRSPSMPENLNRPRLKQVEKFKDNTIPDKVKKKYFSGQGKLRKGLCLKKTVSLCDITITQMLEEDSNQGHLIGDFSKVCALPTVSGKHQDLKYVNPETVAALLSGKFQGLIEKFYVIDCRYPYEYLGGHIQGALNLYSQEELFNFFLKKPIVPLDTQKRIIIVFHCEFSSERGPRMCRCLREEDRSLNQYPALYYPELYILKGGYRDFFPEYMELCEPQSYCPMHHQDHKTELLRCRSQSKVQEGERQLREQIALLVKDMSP
In words: Inhibition of human recombinant GST-tagged CDC25C expressed in bacterial expression system after 2 hrs. In outline: (§1)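 Full-length GST-Cdc25C, bacterial IPTG expression, GSH-agarose purification. 1 µg enzyme per well. Single-point tests at 100 µM final (reference 10 µM) and IC50 values. Each concentration in three separate microplates, three wells each. IC50 by generalized Poisson regression.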

The target in assay [2] is T2, M-phase inducer phosphatase 3 (Homo sapiens) (UniProt P30307).
T2 sequence (whole entry): T1 sequence (P30307 whole entry)
In words: Inhibition of human recombinant GST-tagged CDC25C expressed in bacterial expression system at 100 uM after 2 hrs. In outline:
as §1

Assay [3] concerns the target T3, M-phase inducer phosphatase 1 (Homo sapiens) (UniProt P30304).
T3 sequence (whole entry): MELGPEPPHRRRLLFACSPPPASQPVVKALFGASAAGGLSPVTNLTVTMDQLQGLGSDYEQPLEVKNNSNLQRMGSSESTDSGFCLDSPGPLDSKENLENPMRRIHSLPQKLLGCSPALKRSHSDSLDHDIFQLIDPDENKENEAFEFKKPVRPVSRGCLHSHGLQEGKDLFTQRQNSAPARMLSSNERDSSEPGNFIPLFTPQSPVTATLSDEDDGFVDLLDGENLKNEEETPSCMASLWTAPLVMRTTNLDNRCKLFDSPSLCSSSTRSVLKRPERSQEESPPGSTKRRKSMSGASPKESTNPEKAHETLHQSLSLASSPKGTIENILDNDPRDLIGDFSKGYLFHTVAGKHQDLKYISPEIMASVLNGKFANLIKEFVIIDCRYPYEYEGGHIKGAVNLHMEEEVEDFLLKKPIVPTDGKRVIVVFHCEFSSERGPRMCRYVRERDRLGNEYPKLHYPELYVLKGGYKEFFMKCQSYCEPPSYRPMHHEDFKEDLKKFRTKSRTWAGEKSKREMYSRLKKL
In words: Inhibition of human recombinant GST-tagged CDC25A expressed in bacterial expression system at 100 uM after 2 hrs. The gist of the method:
(§2)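 GST-Cdc25A (full length), made in bacteria by IPTG induction and purified on GSH-agarose. Enzyme at 1 µg/well. Compounds tested at 100 µM final (reference at 10 µM). Reported as % inhibition, mean ± SD of three independent experiments.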

Assay [4] has as its target T4, M-phase inducer phosphatase 1 (Homo sapiens, UniProt P30304).
T4 sequence (P30304 whole entry): T3 sequence (whole entry)
In words: Inhibition of human recombinant GST-tagged CDC25A expressed in bacterial expression system after 2 hrs. In outline:
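Each concentration tested in three independent microplates, three wells per plate. Median inhibitory concentration derived by generalized Poisson regression.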

For assay [5], the target named is T3, M-phase inducer phosphatase 1 (Homo sapiens). In words: Irreversible inhibition of human recombinant GST-tagged CDC25A expressed in bacterial expression system at 100 uM pretreated for up to 90 mins measured after 100 fold dilution. The gist of the method:
(§3)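 Reversibility test. GST-Cdc25A was pre-incubated with compound at 100 µM (reference at 10 µM, DMSO control) for 0–90 min. The mixture was then diluted 100-fold to 1 µM (reference 0.1 µM). Activity was measured by adding OMFP to wells holding 900 ng enzyme. Representative of three independent experiments (M ± SD).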

For assay [6] the target is unchanged. In words: Inhibition of human recombinant GST-tagged CDC25A expressed in bacterial expression system assessed as residual activity at 100 uM pretreated for 90 mins. The gist of the method:
as §3

In assay [7] the target is T5, M-phase inducer phosphatase 2 (Homo sapiens) (UniProt P30305).
T5 sequence (whole entry): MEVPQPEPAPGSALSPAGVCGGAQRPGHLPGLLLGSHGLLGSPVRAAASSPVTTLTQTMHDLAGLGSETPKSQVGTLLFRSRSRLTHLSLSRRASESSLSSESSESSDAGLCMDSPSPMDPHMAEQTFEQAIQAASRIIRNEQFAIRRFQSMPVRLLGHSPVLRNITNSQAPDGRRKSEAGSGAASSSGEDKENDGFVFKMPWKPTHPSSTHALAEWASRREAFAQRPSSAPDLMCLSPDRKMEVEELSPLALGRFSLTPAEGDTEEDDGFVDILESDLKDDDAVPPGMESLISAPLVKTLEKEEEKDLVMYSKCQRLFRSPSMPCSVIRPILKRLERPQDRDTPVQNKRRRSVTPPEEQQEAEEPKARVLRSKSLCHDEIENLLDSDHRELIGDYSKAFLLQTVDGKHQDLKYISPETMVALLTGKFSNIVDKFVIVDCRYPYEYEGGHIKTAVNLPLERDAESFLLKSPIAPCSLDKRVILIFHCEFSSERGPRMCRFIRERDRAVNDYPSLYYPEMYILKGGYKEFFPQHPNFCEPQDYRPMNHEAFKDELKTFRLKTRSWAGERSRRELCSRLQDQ
In words: Inhibition of human recombinant GST-tagged CDC25B expressed in bacterial expression system at 100 uM after 2 hrs. In outline:
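Truncated GST-Cdc25B (active site only) expressed in bacteria by IPTG induction, purified on GSH-agarose. Tested at 100 µM final, reference at 10 µM. Percent inhibition, mean of three independent experiments with SD.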

Assay [8] addresses T3, M-phase inducer phosphatase 1 (Homo sapiens). In words: Inhibition of human recombinant GST-tagged CDC25A expressed in bacterial expression system. As to conditions: TDE = time-dependent effect. In outline:
as §2

SMILES strings stand for the structures. Activity calls are given as the source filed them. No cut-off for these calls is given here.

Turning to `O=C(/C=C/c1cc(=O)oc2cc(O)ccc12)c1ccc(O)c(O)c1`, the 50% inhibitory concentration (IC50) was 72 µM in assay [1] and 62 µM in assay [4]. For the same compound, the inhibition is 43.7% in assay [2] and 68.7% in assay [3].
Take `COc1ccc2c(/C=C/C(=O)c3ccccc3)cc(=O)oc2c1`: the IC50 in assay [1] worked out at 49 µM; in assay [4], 27 µM. Further, the result in assay [5] was Active. The inhibition in assay [2] is 79.3%; in assay [3] it was 94.2%; in assay [7], 35%; in assay [8], “tde”. For the same compound, the Activity in assay [6] amounted to 35%.
Consider `Cc1c(/C=C/c2ccc(O)cc2)c(=O)oc2cc(O)ccc12`, for which the inhibition in assay [2] came to 15.6%; in assay [3], 27.5%; in assay [7], 8.5%.
For the compound `COc1ccc2c(CSCC(=O)c3ccc(OC)c(OC)c3)cc(=O)oc2c1`, the inhibition amounted to 26.2% in assay [2] and 39.8% in assay [3].
Taken in the same sequence, the figures for `COc1ccc(-c2c(C)c3ccc(OC)cc3oc2=O)cc1` were 17.9% and 20.5%.
`COc1ccc(C(=O)CSCc2cc(=O)oc3cc(OC)ccc23)cc1`: the inhibition in assay [2] worked out at 27.9%; in assay [3], 26.7%.
As to `O=C(/C=C/c1cc(=O)oc2cc(O)ccc12)c1ccccc1`, the 50% inhibitory concentration (IC50) in assay [1] came out at 26 µM; in assay [4], 28 µM. For the same compound, the values for the inhibition in assay [2], in assay [3] and in assay [7] were 94.2%, 94.3% and 23.2%, respectively.
The corresponding values for `COc1ccc(C(=O)/C=C/c2cc(=O)oc3cc(OC)ccc23)cc1` are 47 µM, 70 µM, 64.8%, 66.4% and 21.3%.
Take `O=C(/C=C/c1cc(=O)oc2cc(O)ccc12)c1ccc(O)cc1`: the half-inhibitory concentration (IC50) was over 150 µM in assay [1] and 96 µM in assay [4]. The inhibition in assay [2] came to 23.9%; in assay [3], 55%; in assay [7], 9.2%.
On to `COc1ccc2c(/C=C/C(=O)c3ccc(OC)c(OC)c3)cc(=O)oc2c1`, for which the IC50 came out at 67 µM in assay [1] and 78 µM in assay [4]. In addition, the inhibition in assay [2] worked out at 69%; in assay [3] it was 61.5%; in assay [7], 6.5%.
For `COc1ccc2c(C(=O)/C=C/c3ccc(OC)c(OC)c3)cc(=O)oc2c1`, the inhibition turned out to be 7.4% in assay [3] and 9.1% in assay [7].
Turning to `COc1ccc2c(CSCC(=O)c3ccccc3)cc(=O)oc2c1`, the inhibition stood at 21.2% in assay [2] and 16.1% in assay [7].
On to `Cc1c(-c2ccc(O)cc2)c(=O)oc2cc(O)ccc12`, for which the inhibition in assay [3] stood at 22%.
In the case of `COc1ccc(/C=C/C(=O)c2cc(=O)oc3cc(OC)ccc23)cc1`, the inhibition in assay [2] stood at 4.8%.
In the case of `COc1ccc(/C=C/c2c(C)c3ccc(OC)cc3oc2=O)cc1`, the inhibition in assay [2] worked out at 48.4%; in assay [3], 45.3%.
Taken in the same sequence, the figures for `COc1ccc2c(C(=O)/C=C/c3ccccc3)cc(=O)oc2c1` were 31.3% and 45%.
